Data from article PMC3355519 (Journal of Medicinal Chemistry, 2012).
pKi: −log10 of the molar value.

Key:
[1] = test system: HIV-1 protease D30N/N88D double mutant; conditions: cited from earlier work
HIV-1 PRV82A = HIV-1 PRV82A (Human immunodeficiency virus type 1 group M subtype B, UniProt P04585, C555A/C583A/L521I/L551I/Q495K/V570A); test: HIV-1 protease inhibition, fluorogenic p2/NC substrate, V82A mutant; type: biochemical; conditions: PRV82A vs PRWT
In short: (§1)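 Recombinant HIV-1 protease (HXB2) carried stabilising substitutions Q7K, L33I, L63I, C67A and C95A, plus the point mutation introduced by site-directed mutagenesis. It was expressed in E. coli BL21(DE3) and purified from inclusion bodies. Enzyme (12-45 nM final) was preincubated 5 min at 37 °C with test compound or DMSO in 0.1 M MES pH 5.6, 0.4 M NaCl, 1 mM EDTA, 5% glycerol. Abz-Thr-Ile-Nle-p-nitro-Phe-Gln-Arg-NH2 started the reaction, read 5 min at ex 340/em 420 nm. Ki = (IC50 − [E]/2)/(1 + [S]/Km).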

HIV-1LAI = conditions: against HIV-1LAI; cited from earlier work
HIV-1 PRI47V = HIV-1 PRI47V (Human immunodeficiency virus type 1 group M subtype B, UniProt P04585, C555A/C583A/I535V/L521I/L551I/Q495K); test: HIV-1 protease inhibition, fluorogenic p2/NC substrate, I47V mutant; type: biochemical
In short: as §1

Row | Structure (SMILES) | increase of Ki value compared to wild-type [1] [fold] | change in the inhibition constant vs wild-type (HIV-1 PRV82A) | selectivity index (CC50/EC50) (HIV-1LAI) | pKi (HIV-1 PRI47V; Ki, PRI47V, pH 5.6, 37 °C) | change in the inhibition constant vs wild-type (HIV-1 PRI47V; PRI47V vs PRWT)
1 | Cc1c(O)cccc1C(=O)N[C@@H](CSc1ccccc1)[C@H](O)CN1C[C@H]2CCCC[C@H]2C[C@H]1C(=O)NC(C)(C)C [NFV, nelfinavir] | 260 |  |  |  | 
2 | COc1ccc(S(=O)(=O)N(C[C@H]2CCC(=O)N2)C[C@@H](O)[C@H](Cc2ccccc2)NC(=O)O[C@@H]2C[C@@H]3CCO[C@@H]3C2)cc1 [Compound 1] |  | less than 2 fold | > 3,600 | 9.40 | less than 2 fold
